Measurements reported in PMC4475676 (Biochemistry, 2015).

Assays:
peptide substrate [1] = test: NMR titration binding affinity
Method in brief: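 500 μM 15N-labeled wild-type or mutant protein titrated with 0, 0.1, 0.2, 0.5, 1 and 2 mM peptide. 15N HSQC recorded at 900 MHz. Shift changes of perturbed peaks were fit individually to a quadratic single-site binding equation. Peaks fitting with r² > 0.99 (fast exchange) were then fit globally for one KD per protein. Protein and peptide were in 50 mM Na2HPO4, 1 mM DTT, 1 mM EDTA, pH 6.5.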

peptide substrate [2] = test: ZZ-exchange NMR catalytic efficiency; format: biochemical
Method in brief: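 ZZ-exchange NMR used 1 mM 15N-labeled peptide with unlabeled enzyme, 20 μM at 0–20 °C or 1 μM at 30–45 °C. kex_eff came from time-dependent cross-peak build-up, with fit errors from a single experiment. Catalytic-Arg mutants used 100 μM protein at 30 °C with a 0.768 s mixing time. For these, the cis-peak to cross-peak intensity ratio stood in for turnover.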

[3] = denatures entirely; cited from earlier work
CypA = conditions: cited from earlier work
GeoCyp = conditions: cited from earlier work

CypA^A103R: CypA swap mutant, Ala 103 to Arg
effect of swap mutation on peptide binding (peptide substrate [1]; relative to wild type, NMR titration): strengthened | effect of swap mutation on catalytic efficiency (peptide substrate [2]; relative to wild type, ZZ-exchange, 20 μM protein): less

CypA^R55A: CypA with mutation of the catalytic arginine Arg 55 to alanine
catalysis after mutation of catalytic arginine (peptide substrate [2]; 100 μM protein, 1 mM peptide, 30 °C): nearly, but not entirely, ablates catalysis

CypA^WT: prototypical human cyclophilin A, mesophilic peptidyl-prolyl isomerase
temperature dependence of binding affinity for the peptide (peptide substrate [1]): highly temperature-dependent | Tm / denaturation temperature [3]: 51 °C | turnover at 45 °C compared between CypA and GeoCyp (peptide substrate [2]; 45 °C, 1 μM protein, 1 mM peptide): comparable rate

GSFGPDLRAGD [peptide substrate]
isomerization of G-P peptide bond by CypA (CypA): readily isomerized | isomerization of G-P peptide bond by GeoCyp (GeoCyp): readily isomerized
